In ChEMBL document CHEMBL4000227, “Structure activity relationships of benzylproline-derived inhibitors of the glutamine transporter ASCT2” (Bioorg Med Chem Lett, 2017):
Active and inactive are the calls of the source. No cut-off for these calls is given here.

How the values were obtained:
Format in all cases: cell-based
[1] = target: T1, Amino acid transporter (Rattus norvegicus) (UniProt Q9Z1J7); experiment: Inhibition of rat ASCT2 expressed in HEK293 cells assessed as outward current by measuring reduction in SCN anion inward current at 1 mM in presence of NaCl and NaSCN by whole cell patch-clamp method
T1 sequence (whole entry): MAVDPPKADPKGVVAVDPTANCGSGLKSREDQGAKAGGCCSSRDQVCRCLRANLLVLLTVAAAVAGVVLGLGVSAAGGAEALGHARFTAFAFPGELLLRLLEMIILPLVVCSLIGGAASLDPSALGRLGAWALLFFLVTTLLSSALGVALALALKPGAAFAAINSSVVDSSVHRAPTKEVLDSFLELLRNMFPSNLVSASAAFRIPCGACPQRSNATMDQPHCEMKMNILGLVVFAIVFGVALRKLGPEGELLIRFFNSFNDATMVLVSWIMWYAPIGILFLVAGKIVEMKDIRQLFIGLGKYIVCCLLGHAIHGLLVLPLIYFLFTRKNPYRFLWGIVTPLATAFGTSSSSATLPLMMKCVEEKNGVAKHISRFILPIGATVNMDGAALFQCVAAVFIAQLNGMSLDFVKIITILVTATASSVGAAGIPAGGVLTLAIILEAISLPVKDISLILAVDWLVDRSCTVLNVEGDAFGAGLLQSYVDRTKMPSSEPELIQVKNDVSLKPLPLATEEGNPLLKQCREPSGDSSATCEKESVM
Outline: (§1)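 Rat ASCT2 transiently transfected into HEK293T cells (no detectable endogenous ASCT2); whole-cell recording at 0 mV with 140 mM external NaCl, 135 mM internal NaSCN, 10 mM internal alanine. Compound applied at 1 mM; current expressed relative to saturating alanine response, saturating current calculated as I/Imax = c/(c+Km). Outward current taken as inhibition of leak anion conductance.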

[2] = target: T1, Amino acid transporter (Rattus norvegicus); experiment: Inhibition of rat ASCT2 expressed in HEK293 cells assessed as inhibition of L-alanine/Na+ exchange by measuring reduction in SCN anion inward current at 1 mM in presence of NaCl and NaSCN by whole cell patch-clamp method; outline: as §1
Amino acid transporter = target: T2, Amino acid transporter (Rattus norvegicus, UniProt Q9Z1J7); experiment: Inhibition of rat ASCT2 expressed in HEK293 cells assessed as inhibition of L-alanine/Na+ exchange by measuring reduction in SCN anion inward current in presence of NaCl and NaSCN by whole cell patch-clamp method; details: read-out: Ki(app)
T2 sequence (Q9Z1J7 whole entry): T1 sequence (whole entry)

SMILES | inhibition [1] | Imax [2] | Ki (Amino acid transporter)
O=C(O)C1C[C@@H](Cc2ccc(F)cc2)CN1 (single isomer, unassigned) | Active | 57% | 190 µM
O=C(O)C1C[C@@H](Cc2ccc(C(F)(F)F)cc2)CN1 (single isomer, unassigned) | Active | 47% | 
O=C(O)[C@@H]1C[C@@H](Cc2ccc(-c3ccccc3)cc2)CN1 | Active | 57% | 3 µM
O=C(O)C1C[C@@H](Cc2ccccc2Br)CN1 (single isomer, unassigned) | Active | 55% | 
O=C(O)C1C[C@@H](Cc2cccc(F)c2)CN1 (single isomer, unassigned) | Active | 67% | 177 µM
O=C(O)C1C[C@@H](Cc2ccc(F)c(F)c2)CN1 (single isomer, unassigned) | Active | 51% | 73 µM
O=C(O)[C@@H]1C[C@@H](Cc2ccc(Cl)cc2Cl)CN1 | Active | 56% | 30 µM
O=C(O)C1C[C@@H](Cc2ccccc2C(F)(F)F)CN1 (single isomer, unassigned) | Active | 49% | 220 µM
O=C(O)C1C[C@@H](Cc2ccccc2[N+](=O)[O-])CN1 (single isomer, unassigned) | Active | 61% | 
O=C(O)C1C[C@@H](Cc2ccccc2)CN1 (single isomer, unassigned) |  | 52% | 2000 µM
O=C(O)C1C[C@@H](Cc2ccccc2F)CN1 (single isomer, unassigned) | Active | 61% | 83 to 87 µM
O=C(O)C1C[C@@H](Cc2cccc(C(F)(F)F)c2)CN1 (single isomer, unassigned) | Active | 43% | 
O=C(O)C1C[C@@H](Cc2ccccc2Cl)CN1 (single isomer, unassigned) | Active | 46% | 195 µM
Cc1ccccc1C[C@H]1CNC(C(=O)O)C1 (single isomer, unassigned) | Active | 59% | 38 µM
